According to PubChem BioAssay:
Active and inactive are the calls of the source.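 The calls were made as follows, unless noted: active = fluorescence slope higher than the sample average by over 3 SD (cut at about -0.22 in these data, passing the limit was not always enough); inactive = the rest.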

Tests used:
[1] = inhibitors of TNFa-induced NFkB p65 translocation, primary screen, imaging, HUVEC, MLSMR starter and 10KST1 sets (AID 438;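 active = inhibition above 20% together with a positive visual image hit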;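 also: compound added about 3h40 before a 20 min TNFalpha stimulation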;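 as to inhibition: signal is the nuclear over cytoplasmic p65 intensity ratio per well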); settings: HUVEC TNFa-induced p65 nuclear translocation; cell count: measured here: nuclei count (cytotoxicity indicator), at 2.08 µM; inhibition: at 2 µM, stronger effect = higher value, 0% TNFa-plus-vehicle, 100% no-TNFa wells
[2] = inhibitors of mutant huntingtin aggregation, primary screen, imaging, exon1htt(103Q)mCFP cells, high-content imaging (AID 483;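 active = visual image review flags a hit and inhibition of aggregation exceeds 20%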;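 also: compound exposure lasted 3 days before fixation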;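 as to nuclei count: percent of the per-plate median nuclei count of sample wells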); settings: exon1htt(103Q)mCFP cell line, aggregate imaging, at 2 µM; inhibition of aggregation: stronger effect = higher value; nuclei count: measured here: cell count, toxicity
[3] = inhibitors of E-selectin induction by TNFa, primary screen, imaging, HUVEC, immunofluorescence, MLSMR starter and 10KST1 sets (AID 487;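 active = visually confirmed hit in the image check and inhibition above 20%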;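 as to inhibition: signal is fraction of cell area covered by stained E-selectin grains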;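 as to nuclei count: 100% = median nuclei count of all wells on the same plate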); settings: HUVEC TNFalpha-induced E-selectin immunofluorescence imaging, at 2 µM; inhibition: stronger effect = higher value; nuclei count: measured here: cell number, toxicity
[4] = biological target: Voltage-gated potassium channel subunit beta-2 (Rattus norvegicus) (UniProt P62483); test: KvBeta enzyme negative modulators, primary screen, biochemical, NADPH fluorescence (AID 622); settings: recombinant KvBeta, 4-cyanobenzaldehyde reduction, at 10 µM, stronger effect = higher value;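 also: slope of raw intensity against log time taken from 70 to 1610 s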
[5] = biological target: Voltage-gated potassium channel subunit beta-2 (Rattus norvegicus) (UniProt P62483); test: KvBeta positive modulators, primary screen, biochemical, NADPH fluorescence (AID 623;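 active = NADPH fluorescence slope more negative than the mean of all samples by about 3 SD, 99.7% confidence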;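 also: fluorescence intensity change per second fitted from 20 to 320 s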); settings: Recombinant KvBeta, NADPH fluorescence decrease slope, 10 min; at 10 µM; stronger effect = lower value
[6] = biological target: Alpha-2C adrenergic receptor (Homo sapiens) (UniProt P18825); test: modulators of alpha2C/GIRK thallium flux, primary screen, cell-based, HEK293 alpha2C/GIRK1/2 (AID 624;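 active = fluorescence slope after compound addition differing from the mean of all screened samples at 99.7% confidence, in either direction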;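 also: slope of fluorescence ratio to pre-addition baseline per second over 15 to 24 s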); settings: thallium flux BTC fluorescence, at 10 µM, actives lie on both sides
[7] = inhibitors of larval lipid processing in zebrafish, primary screen, whole organism, PED6 fluorescence, gall bladder and intestine (AID 686;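 active = a full or partial loss of lipid-probe fluorescence in the fish gall bladder, intestine or both, judged by eye; inactive = no fluorescence loss, or compound toxic to the fish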;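 also: larvae 5 to 7 days old with five fish per well; signal comes from phospholipase A2 cleavage of quenched PED6 carried via bile; overnight exposure to compound and PED6 before scoring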); settings: Zebrafish larvae PED6 lipid processing, fluorescence scoring; screened at 20 µM (by protocol)
Summary of the method: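 Also added: quenched phospholipase substrate PED6, 100 nM final, ingested by larvae; System: zebrafish larvae, 5-7 d; Quantity: 5 larvae per well; Compound: 20 µM single dose; Schedule: overnight compound and PED6 incubation; Read-out: visual per-well fluorescence inhibition score; Measured by: By-eye fluorescence microscopy; Medium: E3.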

[8] = inhibitors of Sendai virus-induced IRF3 signaling, primary screen, TLR/RLR signaling modifier project, cell-based, Sendai virus stimulus, luciferase, 10K MLSCN set (AID 602276;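 active = inhibition at or above 50% at 10 µM; inactive = inhibition below 50%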;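 also: firefly luciferase from ISG56 promoter only with Renilla not read in this screen; 0% = Sendai virus plus DMSO and 100% = medium plus DMSO without virus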); settings: HEK293 RL24 IRF3 luciferase reporter, at 10 µM, stronger effect = higher value
[9] = inhibitors of poly I:C-induced TLR3 signaling, primary screen, cell-based, poly I:C stimulus, luciferase, 10K MLSCN set (AID 602277;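 active = inhibition of the reporter signal at or above 50%; inactive = inhibition below 50%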); settings: HEK293-TLR3 RL24 IRF3 luciferase reporter, at 10 µM, stronger effect = higher value
[10] = biological target: Muscarinic acetylcholine receptor M4 (Homo sapiens) (UniProt P08173); test: compounds altering M4/GIRK thallium flux, either direction, primary screen, M4 allosteric agonist project, cell-based, HEK293 M4/GIRK, BTC-AM (AID 625;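 active = fluorescence slope after compound addition differing from the mean of all tested samples at 99.7% confidence, mostly higher but some lower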;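 also: thallium influx through GIRK channels coupled to M4 in HEK293 cells with BTC-AM dye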); settings: at 10 µM, actives lie on both sides
Summary of the method: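 assay system = HEK293 cells with M4 receptor and GIRK channels | medium = pH 7.3 thallium assay buffer | doses = 10 µM final, single point | timing = cells overnight at 37 °C, BTC-AM loading 1 h, reads 2 min total | signal = BTC-AM fluorescence, 1 Hz kinetic reads | read-out = post-addition slope, 15–24 s, of baseline-normalized fluorescence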

Sequence of Voltage-gated potassium channel subunit beta-2 (Rattus norvegicus) (P62483 whole entry, looked up): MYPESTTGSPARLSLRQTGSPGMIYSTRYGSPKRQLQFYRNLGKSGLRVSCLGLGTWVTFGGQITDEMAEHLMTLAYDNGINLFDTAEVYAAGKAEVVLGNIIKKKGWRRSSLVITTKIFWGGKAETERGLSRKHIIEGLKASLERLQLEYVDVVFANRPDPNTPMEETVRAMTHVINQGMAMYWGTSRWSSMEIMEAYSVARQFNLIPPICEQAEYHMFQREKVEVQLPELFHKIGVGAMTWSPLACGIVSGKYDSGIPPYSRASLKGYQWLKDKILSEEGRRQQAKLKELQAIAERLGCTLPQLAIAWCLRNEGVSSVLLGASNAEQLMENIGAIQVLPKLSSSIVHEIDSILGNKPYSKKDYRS
Sequence of Alpha-2C adrenergic receptor (Homo sapiens) (P18825 whole entry, looked up): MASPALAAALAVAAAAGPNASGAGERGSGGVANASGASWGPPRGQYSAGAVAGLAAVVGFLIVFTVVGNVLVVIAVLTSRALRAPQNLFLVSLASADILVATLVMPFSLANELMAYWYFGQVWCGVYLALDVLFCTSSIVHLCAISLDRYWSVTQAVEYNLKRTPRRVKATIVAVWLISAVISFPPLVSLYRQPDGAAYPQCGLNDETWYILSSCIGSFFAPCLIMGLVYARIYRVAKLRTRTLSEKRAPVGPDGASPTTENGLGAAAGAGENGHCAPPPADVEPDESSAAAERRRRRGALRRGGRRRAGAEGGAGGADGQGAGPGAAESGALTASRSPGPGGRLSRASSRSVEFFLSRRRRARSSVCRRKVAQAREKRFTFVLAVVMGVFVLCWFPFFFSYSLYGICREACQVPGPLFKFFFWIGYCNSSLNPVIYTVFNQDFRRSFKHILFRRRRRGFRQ
Sequence of Muscarinic acetylcholine receptor M4 (Homo sapiens) (P08173 whole entry, looked up): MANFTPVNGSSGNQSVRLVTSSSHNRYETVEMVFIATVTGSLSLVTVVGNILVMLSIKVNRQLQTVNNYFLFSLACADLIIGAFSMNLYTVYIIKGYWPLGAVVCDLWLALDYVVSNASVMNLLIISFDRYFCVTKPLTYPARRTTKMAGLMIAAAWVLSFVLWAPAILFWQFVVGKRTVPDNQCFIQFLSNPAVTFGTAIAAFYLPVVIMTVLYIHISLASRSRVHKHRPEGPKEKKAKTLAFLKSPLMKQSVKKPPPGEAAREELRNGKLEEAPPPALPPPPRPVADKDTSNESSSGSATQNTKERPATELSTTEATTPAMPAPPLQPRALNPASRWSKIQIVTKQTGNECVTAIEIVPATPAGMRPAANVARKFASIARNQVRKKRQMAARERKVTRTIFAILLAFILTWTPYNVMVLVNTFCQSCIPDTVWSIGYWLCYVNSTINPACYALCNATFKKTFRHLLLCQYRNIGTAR

| Compound | cell count [1] | inhibition [1] | inhibition of aggregation [2] | nuclei count [2] | inhibition [3] | nuclei count [3] | fluorescence slope [4] | NADPH fluorescence slope [5] | slope [6] | outcome [7] | inhibition [8] | inhibition [9] | fluorescence slope [10] |
| --- | --- | --- | --- | --- | --- | --- | --- | --- | --- | --- | --- | --- | --- |
| COc1ccc(OC)c(N(CC(=O)Nc2cccnc2)S(=O)(=O)c2ccc(OC)c(OC)c2)c1 | 722 | 7.9% (inactive) | -6.2% (inactive) | 97% | -37.3% (inactive) | 94.1% | -0.456 (inactive) | -5.3e-05 (inactive) | 0.00497 (inactive) | inactive | 18.6% (inactive) | 21.4% (inactive) |  |
| O=C(CSc1nc2ccccc2[nH]1)N1CCCCC1 | 433 | 0.5% (inactive) | 16% (inactive) | 102% | 13.2% (inactive) | 99.3% | -0.435 (inactive) | -3.6e-05 (inactive) | 0.00459 (inactive) | inactive | -14.8% (inactive) | -73.7% (inactive) |  |
| COc1ccc(/C=N/n2c(SC)nnc2-c2ccccc2)cc1C | 384 | -0.9% (inactive) | 6.2% (inactive) | 103% | -68.1% (inactive) | 117% | -0.384 (inactive) | -2e-05 (inactive) | 0.00536 (inactive) | inactive | 2.46% (inactive) | -2.96% (inactive) |  |
| COC(=O)c1cccc(NC(=O)CN2CCN(Cc3ccccc3)CC2)c1 | 382 | -6.1% (inactive) | -15.3% (inactive) | 124% | -28.9% (inactive) | 121% | -0.372 (inactive) | -9.8e-07 (inactive) | 0.0056 (inactive) | inactive | 12.8% (inactive) | 14.9% (inactive) |  |
| Cc1nc2ccc(F)cc2cc1C(=O)NCC1CCCO1 (stereo not given) | 421 | -8.7% (inactive) | 7.6% (inactive) | 96.4% | -34.7% (inactive) | 115% | -0.432 (inactive) | -4.9e-05 (inactive) | 0.00492 (inactive) | inactive | 17.3% (inactive) | 27.4% (inactive) |  |
| COc1cc(C(=O)N(C)c2nnc(-c3cccnc3)s2)cc(OC)c1OC | 646 | -5.5% (inactive) | 0.4% (inactive) | 99.2% | 3.6% (inactive) | 103% | -0.5 (inactive) | 1.3e-05 (inactive) | 0.00473 (inactive) | inactive | -9.5% (inactive) | -1.29% (inactive) |  |
| CCOc1ccccc1N1CC(O)=C(c2nc3ccccc3s2)C1=N | 348 | -0.8% (inactive) | 0.2% (inactive) | 97.7% | -69.5% (inactive) | 92% | -0.291 (inactive) | -3.9e-05 (inactive) | 0.00531 (inactive) | inactive | -19.5% (inactive) | 55.4% (active) |  |
| COc1ccc(C(=O)OC(COc2ccccc2)Cn2ccnc2)cc1 (stereo not given) | 348 | -7.4% (inactive) | -15.3% (inactive) | 98% | 13.4% (inactive) | 118% | -0.291 (inactive) | 6.7e-06 (inactive) |  |  | -15.3% (inactive) | -24.8% (inactive) | 0.00691 (inactive) |
| O=C(Nc1ccccc1)N(Cc1cccnc1)Cc1ccco1 | 335 | -0.7% (inactive) | 5.9% (inactive) | 97.2% | -36.9% (inactive) | 103% | -0.463 (inactive) | -3.6e-05 (inactive) |  |  | 18.2% (inactive) | 14.3% (inactive) | 0.00427 (inactive) |
| Cc1cc(C)n(Cc2nc3ccccc3n2C)n1 | 451 | 7% (inactive) | 4% (inactive) | 100% | -24.9% (inactive) | 119% | -0.577 (inactive) | -3.2e-05 (inactive) |  |  | 4.33% (inactive) | 36.3% (inactive) | 0.0071 (inactive) |
| COc1ccc(Cl)cc1N1CCN(CCNC(=O)Nc2ccccc2C)CC1 | 353 | 0.6% (inactive) | -3.4% (inactive) | 108% | -3.8% (inactive) | 111% | -0.452 (inactive) | -1.3e-05 (inactive) | 0.00435 (inactive) | inactive | 21.9% (inactive) | 8.13% (inactive) |  |
| COc1ccc(Br)cc1C(=O)Nc1nnn(C)n1 | 383 | 6.7% (inactive) | 5.6% (inactive) | 102% | 17% (inactive) | 106% | -0.51 (inactive) | 4.6e-05 (inactive) |  |  | -19.5% (inactive) | -34.7% (inactive) | 0.00661 (inactive) |
